The source of these data is publication PMC8132106 (Cancer chemotherapy and pharmacology, 2019).

SMILES strings stand for the structures. Read-outs that look alike come from different tables or passages of the source.

One series concerns AR + TNBC. To be noted: cited from earlier work.
The test system of a further series is mCRPC. To be noted: compared to placebo, cited from earlier work.
For series [1] the following is noted: cited from earlier work.
Series [2] in a line: Population PK model of seviteronel. As to conditions: for predicted accumulation: from simulated half-life 17.5 h. It counts as in vivo, human. An outline of the steps: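 Dense and sparse plasma concentrations (sparse from cycle 1 day 14, then every other cycle; LC-MS/MS; BQL excluded) were pooled; fed and fasted first doses counted as separate patients. One-, two- and three-compartment models with first-order or saturable absorption/elimination were tested, with exponential between-subject variability. Covariates tested: sex, body weight, prandial status, dexamethasone. Selection used OFV (−2LL; ΔOFV > 3.84, α = 0.05). Evaluation used a VPC with 200 simulated replicates (5th/50th/95th percentiles) and a split-off trough validation dataset.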

The next series has as its system CYP2C19. To be noted: 1uM substrate over 60 min; ref unpublished data on file; cited from earlier work.
A further series concerns CYP2C9. As to conditions: 1uM substrate over 60 min; ref unpublished data on file; cited from earlier work.
A further series relates to CYP17 lyase. To be noted: cited from earlier work.
The nature of series [3]: Noncompartmental analysis of seviteronel plasma PK in patients. It counts as in vivo, human.
For series [4] the following is noted: men taking 600 mg QD; cited from earlier work.
The next series deals with CYP3A4. To be noted: 1μM substrate over 60 min; ref unpublished data on file; cited from earlier work.
Series [5] is described as follows: Previously reported noncompartmental clinical PK of seviteronel. To be noted: with BID dosing, predicted from half-lives of 6.4 to 9.2 h. It counts as in vivo, human.
[6] abbreviates: apparent oral inter-compartmental clearance.
Where [7] appears, read: apparent oral total systemic clearance.
Setting [8] is: apparent oral volume of distribution of the central compartment.
The mark [9] stands for this setting: apparent oral volume of distribution of the peripheral compartment.
[10] abbreviates: transit rate between compartments of the transit absorption model.

Turning to `CNC(=O)c1ccc(N2C(=S)N(c3ccc(C#N)c(C(F)(F)F)c3)C(=O)C2(C)C)cc1F` [enzalutamide], the “radiographic progression-free survival (rPFS)” value in the series with AR + TNBC (single-arm, open-label study, women with AR + (≥ 10% by IHC) TNBC) was 14.7 weeks. In addition, the “improvement in overall survival (OS)” value was 4.8 mo with mCRPC (post-chemotherapy) and 2.4 mo in the series with mCRPC (pre-chemotherapy). The “overall reduction in risk of death” value in the series on mCRPC (post-chemotherapy) is given as 37%; with mCRPC (pre-chemotherapy), 29%.
For `CC(C)[C@](O)(c1ccc2cc(OC(F)F)c(OC(F)F)cc2c1)c1c[nH]nn1` [seviteronel], in series [1] (450 mg QD), the DLTs entry is “no reported DLTs”. Besides, the “time for drug-related adverse events to resolve to baseline” value in series [1] (CRPC men treated with seviteronel) was 2–3 weeks. Further, in [1] (women), the “Grade 1 events, 600 mg QD relative to 450 mg QD” value is “five times more”. Further, in [2] (200 replicates), the “CL/F, bootstrap mean estimate” value is reported as 6.89 L/h; the “Ka, bootstrap mean estimate” value is 2.47 h⁻¹; the “Ktr, bootstrap mean estimate” value is 1.98 L/h; the “Q/F, bootstrap mean estimate” value is on record as 6.99 L/h. Further, in series [2] (200 replicates), the “V/F, bootstrap mean estimate” value is 99.97 L and the “Vp/F, bootstrap mean estimate” value was 352.6 L. Besides, the “BSV on CL/F” value in series [2] (after accounting for sex effect) is listed as 45%. Besides, in series [2] (setting [6]), the “Q/F, base model estimate” value is reported as 6.99 L/h and the “Q/F, final model estimate” value is reported as 6.99 L/h. Moreover, in series [2] (setting [7]), the “CL/F, base model estimate” value is given as 7.15 L/h and the “CL/F, final model estimate” value is 6.69 L/h. Also, in series [2] (setting [8]), the “V/F, base model estimate” value was 69.9 L and the “V/F, final model estimate” value is on record as 99.97 L. In addition, in series [2] (setting [9]), the “Vp/F, base model estimate” value is 369 L and the “Vp/F, final model estimate” value is reported as 343.4 L. Moreover, in series [2] (before sex and body weight were included on CL/F), the “BSV of V/F” value worked out at 62.9%. Moreover, the “dCLdSex, final model estimate” value in series [2] (covariate effect on CL/F by Sex) is given as 0.5883. In addition, the “dCLdSex, bootstrap mean estimate” value in series [2] (covariate effect on CL/F by Sex, 200 replicates) was 0.559. Moreover, in series [2] (covariate effect on CL/F by body weight), the “dCLdWt, final model estimate” value is 0.2514. Further, the “dCLdWt, bootstrap mean estimate” value in series [2] (covariate effect on CL/F by body weight, 200 replicates) was 0.3595. Also, in [2] (final model), the “Between subject variability (%CV; ω) on Ka” value came to 133%, the “Between subject variability (%CV; ω) on Ktr” value turned out to be 94.9%, the “Between subject variability (%CV; ω) on Q/F” value came out at 51.5% and the “Between subject variability (%CV; ω) on V/F” value worked out at 51.4%. The “Between subject variability (%CV; ω) on Vp/F” value in series [2] (final model) is 35.9%. Also, the “Between subject variability (%CV; ω) on CL/F” value in series [2] (final model, sex and body weight on CL/F) amounted to 37.4%. In addition, in [2] (first-order absorption rate), the “Ka, base model estimate” value was 1.99 h⁻¹ and the “Ka, final model estimate” value is 2.49 h⁻¹. The “BSV on CL/F” value in series [2] (overall, before covariates) is 59.6%. Moreover, in series [2] (setting [10]), the “Ktr, base model estimate” value is 1.99 L/h and the “Ktr, final model estimate” value was 1.99 L/h. Further, in series [2] (with BID dosing), the predicted accumulation was 164%. The predicted accumulation in series [2] (with QD dosing) is on record as 63%. Also, the loss of substrate in the series with CYP2C19 is 100%. Further, the loss of substrate in the series on CYP2C9 is 100%. Moreover, in the series with CYP17 lyase, the “selectivity for inhibition of CYP17 lyase versus hydroxylase” value is “tenfold”. The “food effect on PK” value in [3] (Study 001, fasted vs fed) is “no statistically-significant food effect”. Moreover, the “half-life longer with 48 h sampling than calculated with 0–24 h sampling” value in series [3] (Study 002) is ~ 60%. For the same molecule, in [3] (Study 002, QD dosing), the “steady-state AUCTAU higher than first-dose AUCINF” value is given as ~ 60%. Further, the “steady-state trough levels with vs without dexamethasone” value in series [3] (dexamethasone 0.5 mg daily co-administration) is listed as “no statistically significant differences were observed”. In series [3] (observed plasma concentrations, Fig. 1), the accumulation at steady-state is on record as ~ 60%. Besides, in [4], the CMAX is listed as 4403 ± 1817 ng/mL. In addition, in the series with CYP3A4, the loss of substrate is given as 57%. The “predicted accumulation to steady-state” value in series [5] is 37–68%.
With `CC(=O)O[C@H]1CC[C@@]2(C)C(=CC[C@@H]3[C@@H]2CC[C@]2(C)C(c4cccnc4)=CC[C@@H]32)C1` [abiraterone acetate], the “radiographic progression-free survival (rPFS)” value with AR + TNBC (in combination with prednisone, women with AR + (> 0% by IHC) TNBC) was 11.2 weeks.
